ChEMBL document CHEMBL1148073, “Cytotoxic diterpenoids from Isodon megathyrsus” (1994)
Values after ≈ are worked out from the molar mass of the structure shown. Active and inactive are the calls of the source. The rule behind the calls is not given here.

Key:
[1] = Cytotoxicity against human KBVIN cells in presence of 1 ug/ml vinblastine after 3 days by SRB assay; type: functional; conditions: 72 h, read-out: ED50 (the source's name)
[2] = Cytotoxicity against human KBVIN cells after 3 days by SRB assay; type: functional; conditions: 72 h, read-out: ED50 (the source's name)
ZR-75-1 = test: Cytotoxicity against human ZR-75-1 cells after 3 days by SRB assay; type: functional; conditions: ZR-75-1, 72 h, read-out: ED50 (the source's name)
KB = test: Cytotoxicity against human KB cells after 3 days by SRB assay; type: functional; conditions: 72 h, read-out: ED50 (the source's name)
LNCaP = test: Cytotoxicity against human LNCAP cells after 3 days by SRB assay; type: functional; conditions: 72 h, read-out: ED50 (the source's name)
ASK = test: Cytotoxicity against human ASK cells after 3 days by SRB assay; type: functional, cell-based
In short: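 ASK cell line: human astrocytoma.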

Lu1 = test: Cytotoxicity against human Lu1 cells after 3 days by SRB assay; type: functional; conditions: Lu1, 72 h, read-out: ED50 (the source's name)
[3] = biological target: Human immunodeficiency virus type 1 reverse transcriptase (Human immunodeficiency virus 1) (UniProt Q72547); test: Inhibition of HIV1 reverse transcriptase
Plasmodium falciparum = test: Antimalarial activity against Plasmodium falciparum by [3H]hypoxanthine uptake; type: functional, organism-based

Work on `COc1cc2c(c(OC)c1OC)-c1ccc(OC)c(=O)cc1[C@@H](NC(C)=O)CC2` [COLCHICINE] yielded an EC50 [1] of 0.6 µg/mL, an EC50 [2] of 3.5 µg/mL (≈ 8.76 µM) and an EC50 (ZR-75-1) of 0.1 µg/mL (≈ 0.25 µM). The EC50 (KB) was 0.2 µg/mL (≈ 0.501 µM), the EC50 (LNCaP) was 0.06 µg/mL (≈ 0.15 µM) and the ED50 (ASK) was “Active”. For the same compound, the EC50 (Lu1) was 0.2 µg/mL (≈ 0.501 µM).

With `Cc1c2ccncc2c(C)c2c1[nH]c1ccccc12` [ELLIPTECINE] the EC50 [1] was 0.2 µg/mL, the EC50 [2] was 0.3 µg/mL (≈ 1.22 µM) and the EC50 (ZR-75-1) was 0.9 µg/mL (≈ 3.65 µM). The EC50 (KB) was 0.04 µg/mL (≈ 0.162 µM), the EC50 (LNCaP) was 0.8 µg/mL (≈ 3.25 µM) and the ED50 (ASK) was “inactive”. The EC50 (Lu1) was 0.2 µg/mL (≈ 0.812 µM).

In the case of `C=C1C(=O)[C@]23[C@H](O)[C@H]1CC[C@H]2[C@@]12CO[C@@]3(O)C[C@@H]1C(C)(C)CC[C@@H]2O` [MEGATHYRIN A], the EC50 [1] is reported as 8.9 µg/mL, the Activity [3] is reported as “inactive” and the EC50 [2] is reported as 19.1 µg/mL (≈ 54.8 µM). The Activity (Plasmodium falciparum) was “inactive”, the EC50 (ZR-75-1) was 1.8 µg/mL (≈ 5.17 µM) and the EC50 (KB) was 1.1 µg/mL (≈ 3.16 µM). For the same compound, the EC50 (LNCaP) was 1.8 µg/mL (≈ 5.17 µM), the ED50 (ASK) was “inactive” and the EC50 (Lu1) was 3.4 µg/mL (≈ 9.76 µM).

With `C=C1C(=O)[C@]23[C@H](O)[C@H]1CC[C@H]2[C@@]12CO[C@@]3(O)C[C@@H]1C(C)(C)CC[C@@H]2OC(C)=O` [RABDOCOETSIN B] the EC50 [1] was 7.2 µg/mL, the Activity [3] was “inactive” and the EC50 [2] was greater than 20 µg/mL. For the same compound, the Activity (Plasmodium falciparum) was “inactive”, the EC50 (ZR-75-1) was 0.8 µg/mL (≈ 2.05 µM) and the EC50 (KB) was 0.3 µg/mL (≈ 0.768 µM). For the same compound, the EC50 (LNCaP) was 0.6 µg/mL (≈ 1.54 µM), the ED50 (ASK) was “inactive” and the EC50 (Lu1) was 0.5 µg/mL (≈ 1.28 µM).

In the case of `C=C1C(=O)[C@]23C[C@H]1C[C@H](O)[C@H]2[C@@]12CO[C@@]3(O)C[C@@H]1C(C)(C)CC[C@@H]2O` [RABDOCOETSIN C], the EC50 [1] is reported as greater than 20 µg/mL, the Activity [3] is reported as “inactive” and the EC50 [2] is reported as greater than 20 µg/mL. For the same compound, the Activity (Plasmodium falciparum) was “inactive”, the EC50 (ZR-75-1) was 1 µg/mL (≈ 2.87 µM) and the EC50 (KB) was 0.6 µg/mL (≈ 1.72 µM). The EC50 (LNCaP) was 0.7 µg/mL (≈ 2.01 µM), the ED50 (ASK) was “inactive” and the EC50 (Lu1) was 0.4 µg/mL (≈ 1.15 µM).

With `C=C1C(=O)[C@]23C[C@H]1C[C@H](OC(C)=O)[C@H]2[C@@]12CO[C@@]3(O)C[C@@H]1C(C)(C)CC[C@@H]2O` [RABDOCOETSIN D] the EC50 [1] was 12.1 µg/mL, the Activity [3] was “inactive” and the EC50 [2] was 9.5 µg/mL (≈ 24.3 µM). The Activity (Plasmodium falciparum) was “inactive”, the EC50 (ZR-75-1) was 0.8 µg/mL (≈ 2.05 µM) and the EC50 (KB) was 0.5 µg/mL (≈ 1.28 µM). For the same compound, the EC50 (LNCaP) was 0.8 µg/mL (≈ 2.05 µM), the ED50 (ASK) was “inactive” and the EC50 (Lu1) was 0.9 µg/mL (≈ 2.3 µM).
